This passage reports Activity, inhibition and Kd results from ChEMBL document CHEMBL5029161, “Synthetic Neutralizing Peptides Inhibit the Host Cell Binding of Spike Protein and Block Infection of SARS-CoV-2” (J Med Chem, 2021).

Data set [1] concerns A549. As to the kind of experiment: Cytotoxicity against human A549 cells assessed as cell viability at 0.001 to 100 uM measured after 48 hrs using CCK-8 assay. The data set is classed as cell-based. As to conditions: a549, 48 h, dose 0.001-100 µM. In short, it runs like this: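 A549 cells were grown in McCoy-5A with 10% FBS. They were exposed to peptides at 1 nM–100 μM (tenfold steps) for 48 h, with medium alone as control. After a PBS wash, CCK-8 was added and incubated at 37 °C. OD was read at 450/630 nm and normalised to control, n = 3.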
On the technique in general: Tetrazolium assays rely on reduction of a dye to a coloured formazan, in cell work by metabolically active cells.

Data set [2] relates to 293T/ACE2. The data set can be described thus: Inhibition of Spike protein subunit S in SARS-CoV-2 pseudovirus assessed as inhibition of infection in human 293T/ACE2 cells by measuring decrease in luciferase activity at 0.000001 to 100 uM pretreated for 1 hr. The data set is classed as cell-based. As to conditions: Severe acute respiratory syndrome coronavirus 2, dose lower 1e-06 µM, dose upper 100.0 µM. An outline of the steps: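 The pseudovirus was HIV-1-based, bought ready-made, and carried S protein with luciferase and GFP reporters. It was pre-mixed with serially diluted peptides (1 pM–100 μM) for 1 h at 37 °C, then added to 293T-ACE2⁺ cells for 1 h. Medium was then replaced, followed by 47 h further culture. Infection rate was derived from luciferase activity.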

The nature of data set [3]: Binding affinity to the recombinant SARS-Cov-2 Spike protein subunit S1 by QCM-D measurement. Also noted: species or system Severe acute respiratory syndrome coronavirus 2. An outline of the steps:
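Peptides were thiolated and coated onto 5 MHz gold QCM-D sensors for 30 min at room temperature. Recombinant S1 protein then flowed over as mobile phase at 300 μL/min, 37 °C, in PBS. Kd came from nonlinear regression of saturated binding mass (Δm) against […] (nM).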

Data set [4] concerns 293T/ACE2. The data set can be described thus: Cytotoxicity against human 293T/ACE2 cells assessed as cell viability at 0.001 to 100 uM measured after 48 hrs using CCK-8 assay. The data set is classed as functional, cell-based. As to conditions: dose 0.001-100 µM. In short, it runs like this:
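293T-ACE2⁺ cells were grown in high-glucose DMEM with 10% FBS and 500 μg/mL hygromycin. They were exposed to peptides at 1 nM–100 μM (tenfold steps) for 48 h, with medium alone as control. After a PBS wash, CCK-8 was added and incubated at 37 °C. OD was read at 450/630 nm and normalised to control, n = 3.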

The test system of data set [5] is 293T/ACE2. The data set can be described thus: Inhibition of Spike protein subunit S in SARS-CoV-2 pseudovirus assessed as inhibition of infection in human 293T/ACE2 cells by measuring decrease in fluorescence intensity at 0.000001 to 100 uM pretreated for 1 hr. The note with it: Severe acute respiratory syndrome coronavirus 2, dose lower 1e-06 µM, dose upper 100.0 µM. The data set is classed as cell-based. An outline of the steps:
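A bought-in HIV-1-based S-pseudotyped reporter virus expressing GFP was preincubated with serially diluted peptides for 1 h at 37 °C. It was then applied to 293T-ACE2⁺ cells for 1 h and replaced with fresh medium, followed by 47 h more culture. Cellular GFP fluorescence intensity was observed.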

The subject of data set [6] is 293T/ACE2. As to the kind of experiment: Inhibition of recombinant SARS-Cov-2 Spike protein subunit S1 binding to human 293T/ACE2 cells preincubated for 1 hr by Western blot analysis. The data set is classed as cell-based. The note with it: Severe acute respiratory syndrome coronavirus 2. An outline of the steps: (§1)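 Recombinant S1 protein was preincubated with peptides for 1 h at 37 °C, then added to A549 or 293T-ACE2⁺ cells for 1 h. Cells were washed, lysed in RIPA with PMSF and phosphatase inhibitor, and equal protein was run on SDS-PAGE. Blots on PVDF were probed with anti-S1 rabbit pAb, with ACTB as loading reference, and detected by chemiluminescence.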
For orientation: Immunoblotting shows a protein as a band on a membrane.

Data set [7] has as its system A549. The data set can be described thus: Inhibition of recombinant SARS-Cov-2 Spike protein subunit S1 binding to human A549 cells preincubated for 1 hr by Western blot analysis. The note with it: Severe acute respiratory syndrome coronavirus 2. The data set is classed as cell-based. In short, it runs like this:
as §1

The term Kd denotes the equilibrium constant for the complex coming apart.

Active and inactive are the calls of the source. The rule behind the calls is not given here.

On to H-GDLFDDSNLDPFRDRISTRR-OH, for which the results for the Activity entry with A549 [1] and in the data set with 293T/ACE2 [4] were “Non-Toxic” and “Not toxic”, respectively. Moreover, the inhibition entry in the data set with 293T/ACE2 [2], with 293T/ACE2 [5], with 293T/ACE2 [6] and with A549 [7] was “Active” each time. In data set [3], the Kd came out at 37.5 nM.

In the case of H-GDGVYYPRDVFDSSVLDSTQR-OH, the Activity result in the data set on A549 [1] is “Non-Toxic”; with 293T/ACE2 [4] it was “Not toxic”. Also, the inhibition result with 293T/ACE2 [2], in the data set with 293T/ACE2 [5], in the data set with 293T/ACE2 [6] and in the data set on A549 [7] was “Active” throughout. Moreover, the Kd in data set [3] is 5.6 nM.

For the substance H-GDRIARTTRAVDRPQTLRR-OH, the Activity entry was “Non-Toxic” with A549 [1] and “Not toxic” in the data set on 293T/ACE2 [4]. Further, the inhibition result with 293T/ACE2 [2], in the data set with 293T/ACE2 [5], in the data set on 293T/ACE2 [6] and in the data set on A549 [7] was “Active” each time. Also, the dissociation constant Kd in data set [3] was 76.9 nM.
